ChEMBL document CHEMBL3272019, “Synthesis and some properties and antitumor effects of the actinomycin lactam analog, (di(1-L-alpha, beta-diaminopropionic))actinomycin D1” (1976)
In brackets after ≈: the same amount, converted by molar mass. Activity calls are given as the source filed them. The calls are words filed in the database; no cut-off is given here.

Tests used:
[1] = system: L1210; test: Antitumor activity against mouse L1210 cells allografted in BDF1 mouse assessed as increase in lifespan at 0.15 mg/kg/injection, ip administered intermittently on days 1, 5 and 9; assay type: functional; settings: route intraperitoneal
[2] = system: L1210; test: Antitumor activity against mouse L1210 cells allografted in BDF1 mouse assessed as increase in life span at 0.2 mg/kg/injection, ip administered as single dose; assay type: functional; settings: route intraperitoneal
[3] = system: L1210; test: Antitumor activity against mouse L1210 cells allografted in BDF1 mouse assessed as mean survival time at 0.15 mg/kg/injection, ip administered intermittently on days 1, 5 and 9 (reference value: 9.6 days); assay type: functional; settings: route intraperitoneal
[4] = system: P388; test: Antitumor activity against mouse P388 cells allografted in BDF1 mouse assessed as increase in life span at 0.2 mg/kg/injection, ip administered as single dose measured on day 60; assay type: functional; settings: 1440 h, route intraperitoneal
Outline: (§1)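 P388 leukaemia: 10⁶ cells implanted ip on day 0 into groups of eight male BDF mice. Dosing was ip daily on days 1–9, on days 1, 5 and 9, or as a single day-1 dose, over four- to fivefold dose ranges. Median survival time (range of deaths) and percent increase in life-span were recorded, with survivors/total counted at day 60.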

[5] = system: L1210; test: Antitumor activity against mouse L1210 cells allografted in BDF1 mouse assessed as mean survival time at 0.2 mg/kg/injection, ip administered as single dose (reference value: 9.6 days); assay type: functional; settings: route intraperitoneal
[6] = system: L1210; test: Antitumor activity against mouse L1210 cells allografted in BDF1 mouse assessed as increase in life span at 0.0125 mg/kg/injection, ip administered daily for 9 days; assay type: functional; settings: 216 h, route intraperitoneal
[7] = system: Pseudoalteromonas phage PM2; test: Binding affinity to bacteriophage PM2 DNA at 25 uM by visible and near-UV CD spectrophotometry
Outline: (§2)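 CD spectra, visible and near-UV, of 25.0 µM drug alone and with DNA (calf thymus or PM2, 0.52 mM as nucleotide phosphorus) in 0.01 M sodium phosphate, pH 7.0. Recorded at about 23° in tandem 1-cm cylindrical quartz cells. Drug concentration was set spectrophotometrically at 440 nm.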

[8] = system: L1210; test: Antitumor activity against mouse L1210 cells allografted in BDF1 mouse assessed as mean survival time at 0.0125 mg/kg/injection, ip administered daily for 9 days (reference value: 9.6 days); assay type: functional; settings: route intraperitoneal
[9] = system: P388; test: Antitumor activity against mouse P388 cells allografted in BDF1 mouse assessed as mean survival time at 0.15 mg/kg/injection, ip administered intermittently on days 1, 5 and 9 (reference value: 10.5 days); assay type: functional; settings: route intraperitoneal; outline: as §1
[10] = system: B16; test: Antitumor activity against mouse B16 cells allografted in BDF1 mouse assessed as mean survival time at 0.05 mg/kg/injection, ip administered as single dose (reference value: 28 days); assay type: functional; settings: route intraperitoneal
Outline: (§3)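 B16 melanoma in mice, standard screening method. Schedules were daily on days 1–9, on days 1, 5 and 9, or a single day-1 injection, each over a four- to fivefold dose range. Survival time (range of individual deaths) was recorded, percent increase in life-span computed against untreated controls, and survivors tallied.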

[11] = system: P388; test: Antitumor activity against mouse P388 cells allografted in BDF1 mouse assessed as mean survival time at 0.1 mg/kg/injection, ip administered daily for 9 days (reference value: 10.5 days); assay type: functional; settings: route intraperitoneal; outline: as §1
[12] = system: Bacillus subtilis; test: Antibacterial activity against Bacillus subtilis Marburg assessed as growth inhibition; assay type: functional
[13] = system: B16; test: Antitumor activity against mouse B16 cells allografted in BDF1 mouse assessed as mean survival time at 0.05 mg/kg/injection, ip administered daily for 9 days (reference value: 28 days); assay type: functional; settings: route intraperitoneal; outline: as §3
[14] = system: Calf thymus DNA; test: Binding affinity to calf thymus DNA at 25 uM by visible and near-UV CD spectrophotometry; assay type: nucleic-acid assay; settings: Bos taurus; outline: as §2
[15] = system: P388; test: Antitumor activity against mouse P388 cells allografted in BDF1 mouse assessed as increase in life span at 0.15 mg/kg/injection, ip administered intermittently on days 1, 5 and 9 measured on day 60; assay type: functional; settings: 1440 h, route intraperitoneal; outline: as §1
[16] = system: P388; test: Antitumor activity against mouse P388 cells allografted in BDF1 mouse assessed as increase in life span at 0.1 mg/kg/injection, ip administered daily for 9 days measured on day 60; assay type: functional; settings: route intraperitoneal; outline: as §1
[17] = system: Staphylococcus aureus; test: Antibacterial activity against Penicillin-resistant Staphylococcus aureus assessed as growth inhibition; assay type: functional
[18] = system: Sarcina; test: Antibacterial activity against Sarcina subflava assessed as growth inhibition; assay type: functional
[19] = system: B16; test: Antitumor activity against mouse B16 cells allografted in BDF1 mouse assessed as mean survival time at 0.075 mg/kg/injection, ip administered intermittently on days 1, 5 and 9 (reference value: 28 days); assay type: functional; settings: route intraperitoneal; outline: as §3
[20] = system: Calf thymus DNA; test: Binding affinity to calf thymus DNA at 37.1 uM by visible and near-UV CD spectrophotometry; assay type: nucleic-acid assay; settings: Bos taurus
Outline: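 Visible/near-UV CD of 37.1 µM drug, free and with calf thymus DNA at 0.53 mM nucleotide phosphorus, in 0.01 M sodium phosphate pH 7.0 at about 23°. Tandem 1-cm quartz cells were used. Concentration was fixed from absorbance at 440 nm (ε 23585 M⁻¹ cm⁻¹).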

[21] = system: P388; test: Antitumor activity against mouse P388 cells allografted in BDF1 mouse assessed as mean survival time at 0.2 mg/kg/injection, ip administered as single dose (reference value: 10.5 days); assay type: functional; settings: route intraperitoneal; outline: as §1
[22] = system: B16; test: Antitumor activity against mouse B16 cells allografted in BDF1 mouse assessed as increase in life span at 0.075 mg/kg/injection, ip administered intermittently on days 1, 5 and 9 measured on day 60; assay type: functional; settings: 1440 h, route intraperitoneal; outline: as §3
[23] = system: B16; test: Antitumor activity against mouse B16 cells allografted in BDF1 mouse assessed as increase in life span at 0.05 mg/kg/injection, ip administered as single dose measured on day 60; assay type: functional; settings: 1440 h, route intraperitoneal; outline: as §3
[24] = system: B16; test: Antitumor activity against mouse B16 cells allografted in BDF1 mouse assessed as increase in life span at 0.05 mg/kg/injection, ip administered daily for 9 days measured on day 60; assay type: functional; settings: route intraperitoneal; outline: as §3

Cc1c2oc3c(C)ccc(C(=O)N[C@H]4CNC(=O)[C@H](C(C)C)N(C)C(=O)CN(C)C(=O)[C@@H]5CCCN5C(=O)[C@@H](C(C)C)NC4=O)c3nc-2c(C(=O)N[C@H]2CNC(=O)[C@H](C(C)C)N(C)C(=O)CN(C)C(=O)[C@@H]3CCCN3C(=O)[C@@H](C(C)C)NC2=O)c(N)c1=O
ILS at 0.15 mg/kg [1]: 14%
ILS at 0.2 mg/kg [2]: 22%
MST [3]: 11 days
ILS at 0.2 mg/kg [4]: 33%
MST [5]: 11.8 days
ILS at 0.0125 mg/kg [6]: 17%
Activity [7]: Active
MST [8]: 11.2 days
MST [9]: 14 days
MST [10]: 29 days
MST [11]: 14.5 days
MIC [12]: 0.9 µg/mL (≈ 0.734 µM)
IC50 ([12]; read-out: ID50 (the source's name)): 0.4 µg/mL (≈ 0.326 µM)
MST [13]: 30 days
Activity [14]: Active
ILS at 0.15 mg/kg [15]: 33%
ILS at 0.1 mg/kg [16]: 38%
MIC [17]: 0.35 µg/mL (≈ 0.286 µM)
MIC [18]: 0.35 µg/mL (≈ 0.286 µM)
MST [19]: 32 days
Activity [20]: Active
MST [21]: 14 days
ILS at 0.075 mg/kg [22]: 14%
ILS at 0.05 mg/kg [23]: 4%
ILS at 0.05 mg/kg [24]: 7%
